Data on 30 molecules can be found in ChEMBL document CHEMBL1156054, “Allosteric functional switch of neurokinin A-mediated signaling at the neurokinin NK2 receptor: structural exploration” (J Med Chem, 2009).

Each structure is given as a SMILES string. Calls of active or inactive are those of the source. The rule behind the calls is not given here.

One assay has as its target T1, Substance-K receptor (Rattus norvegicus) (UniProt P16610).
T1 sequence (whole entry): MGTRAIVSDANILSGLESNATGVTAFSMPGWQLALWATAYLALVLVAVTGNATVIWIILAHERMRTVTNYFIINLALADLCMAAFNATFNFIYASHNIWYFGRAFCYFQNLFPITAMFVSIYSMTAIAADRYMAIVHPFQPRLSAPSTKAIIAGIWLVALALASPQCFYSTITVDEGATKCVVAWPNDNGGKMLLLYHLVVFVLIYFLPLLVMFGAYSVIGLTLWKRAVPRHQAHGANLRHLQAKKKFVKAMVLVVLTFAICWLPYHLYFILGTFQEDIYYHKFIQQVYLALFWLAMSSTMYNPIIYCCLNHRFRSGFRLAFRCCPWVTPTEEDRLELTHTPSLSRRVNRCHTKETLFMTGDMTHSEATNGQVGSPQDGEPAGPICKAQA
Put plainly: Allosteric modulation of rat NK2 receptor expressed in HEK293 cells assessed as formation of active receptor calcium-triggering conformation at 50 uM in presence of 20nM NKA-Bo by FRET assay. Format: functional, cell-based.
With `N#CCN(Cc1ccccc1)Cc1ccc2ccccc2c1`, the Activity stood at 95%.

The target of another assay is T1, Substance-K receptor (Rattus norvegicus). Description: Allosteric modulation of rat NK2 receptor expressed in HEK293 cells assessed as reduction of neurokinin A-induced cAMP production at 10 uM by radioimmunoassay. Format: functional, cell-based. Details: scale not given: the % may be the effect or the level left. The procedure, abridged: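 HEK293 cells expressing NK2 receptor are seeded at 50000 on collagen-coated wells and cultured 3 days (~80% confluency). They are stimulated with increasing NKA concentrations with or without 10 μM compound. The reaction is stopped with ice-cold 0.2 M HCl and cAMP is measured by radioimmunoassay. Values are mean ± SD of six determinations; the change in maximal response amplitude is reported.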
(Changes in cAMP serve as a functional read-out for many G protein-coupled receptors.)
As for `N#CCN(Cc1ccccc1)Cc1ccc2ccccc2c1`, the Activity is 33%.

As to `N#CCCCN(Cc1ccccc1)Cc1ccc2ccccc2c1`, the Activity is 47%.

For another assay the target is unchanged. Description: Allosteric modulation of rat NK2 receptor expressed in HEK293 cells assessed as formation of active receptor cAMP-producing conformation at 10 uM in presence of 20nM NKA-Bo by FRET assay. Format: functional, cell-based. The essentials:
(§1)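 HEK293 cells stably expressing EGFP-fused rat NK2 receptor (hygromycin B 500 μg/mL selection) are suspended in Hepes-BSA buffer, pH 7.4, with protease inhibitors. EGFP emission is read at 510 nm with 470 nm excitation. 20 nM NKA-Bo is added at 50 s, compound (10 μM) at 450 s for 150 s, then excess unlabeled NKA at 600 s.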
Take `N#CCN(Cc1ccccc1)Cc1ccc2ccccc2c1`: the Activity stood at 50%.

A further assay has the same target. Put plainly: Allosteric modulation of rat NK2 receptor expressed in HEK293 cells assessed as formation of active receptor calcium-triggering conformation at 10 uM in presence of 20nM NKA-Bo by FRET assay. Type of assay: functional, cell-based. The essentials: as §1
With `N#CCN(Cc1ccccc1)Cc1ccc2ccccc2c1`, the Activity amounted to 50%.

`c1ccc(CN(Cc2ccc3ccccc3c2)c2ccccn2)cc1`: the Activity amounted to 56%.

In the case of `N#CCN(Cc1ccc(Br)cc1)Cc1ccc2ccccc2c1`, the Activity was determined as 45%.

Consider `N#CCN(Cc1ccccc1)Cc1cccc(Cl)c1`, for which the Activity was found to be 45%.

Take `O=C(O)CN(Cc1ccccc1)Cc1ccc2ccccc2c1`: the Activity came out at 35%.

For the molecule `CCCCCCCCCCCCCCCCOC(=O)CN(Cc1ccccc1)Cc1ccc2ccccc2c1`, the Activity stood at 38%.

Regarding `CN1CCN(C(=O)CN(Cc2ccccc2)Cc2ccc3ccccc3c2)CC1`, the Activity is 58%.

For the molecule `N#CCN(Cc1ccc(I)cc1)Cc1ccc2ccccc2c1`, the Activity came to 47%.

Take `N#CCN(Cc1ccccc1)Cc1cnc2ccccc2c1`: the Activity was 46%.

As to `c1ccc(CN(Cc2ccc3ccccc3c2)c2cccnc2)cc1`, the Activity is 59%.

In the case of `O=C(CN(Cc1ccccc1)Cc1ccc2ccccc2c1)OCCN1CCOCC1`, the Activity was determined as 42%.

Take `O=C(CN(Cc1ccccc1)Cc1ccc2ccccc2c1)N1CCN(c2ccccc2)CC1`: the Activity was found to be 43%.

Consider `N#CCN(Cc1ccc(CCc2ccccc2)cc1)Cc1ccc2ccccc2c1`, for which the Activity was found to be 39%.

`c1ccc(CN(Cc2ccc3ccccc3c2)c2ccncn2)cc1`: the Activity came to 61%.

As for `CCOC(=O)CCCCN(Cc1ccccc1)Cc1ccc2ccccc2c1`, the Activity is 52%.

Consider `O=C(CN(Cc1ccccc1)Cc1ccc2ccccc2c1)OCCO`, for which the Activity is 53%.

As to `N#CCN(Cc1ccc2ccccc2c1)Cc1ccccc1Br`, the Activity amounted to 43%.

As for `N#CCN(Cc1ccccc1)Cc1ccc(Cl)cc1`, the Activity came to 53%.

For the molecule `O=C(CN(Cc1ccccc1)Cc1ccc2ccccc2c1)OCCc1ccccc1`, the Activity is 46%.

With `CCCCNC(=O)CN(Cc1ccccc1)Cc1ccc2ccccc2c1`, the Activity came out at 54%.

In the case of `N#CCCCN(Cc1ccccc1)Cc1ccc2ccccc2c1`, the Activity was 68%.

As to `O=C(CN(Cc1ccccc1)Cc1ccc2ccccc2c1)N1CCCCC1`, the Activity was 44%.

For `N#CCN(Cc1ccccc1)Cc1ccc2ccccc2n1`, the Activity was found to be 47%.

For the molecule `COc1ccc(CN(CC#N)Cc2ccc3ccccc3c2)cc1`, the Activity was 54%.

As for `N#CCN(Cc1ccccc1)Cc1ccc(C(F)(F)F)cc1`, the Activity came to 48%.

Take `COc1ccc(CN(CC#N)Cc2ccccc2)cc1`: the Activity came to 49%.

Take `C#CCN(Cc1ccccc1)Cc1ccc2ccccc2c1`: the Activity worked out at 51%.

For `N#CCN(C/C=C/c1ccccc1)Cc1ccccc1`, the Activity stood at 47%.

Regarding `O=C(O)CCCCN(Cc1ccccc1)Cc1ccc2ccccc2c1`, the Activity was 44%.

`CCOC(=O)CN(Cc1ccccc1)Cc1ccc2ccccc2c1`: the Activity was found to be 51%.

The target is the same in another assay. Description: Allosteric modulation of rat NK2 receptor expressed in HEK293 cells assessed as formation of active receptor cAMP-producing conformation at 50 uM in presence of 20nM NKA-Bo by FRET assay. Type of assay: functional, cell-based.
`N#CCN(Cc1ccccc1)Cc1ccc2ccccc2c1`: the Activity was determined as 5%.

A further assay shares this target. Put plainly: Allosteric modulation of rat NK2 receptor expressed in HEK293 cells assessed as enhancement of neurokinin A-induced intracellular calcium level at 20 uM by spectrofluorimetry. Format: functional, cell-based. On the technique in general: Calcium assays in cells follow changes in intracellular calcium, usually with a dye or a luminescent sensor.
As to `N#CCN(Cc1ccccc1)Cc1ccc2ccccc2c1`, the outcome was inactive.

For `N#CCCCN(Cc1ccccc1)Cc1ccc2ccccc2c1`, the Emax – broadly, the size of the effect at its maximum, as opposed to the concentration needed – turned out to be 120%.

Another assay has the same target. Put plainly: Inhibition of NKA-Bo binding to rat NK2 receptor expressed in HEK293 cells at 10 uM by FRET assay relative to neurokinin A. Format: cell-based. The procedure, abridged:
as §1
Consider `N#CCN(Cc1ccccc1)Cc1ccc2ccccc2c1`, for which the inhibition – broadly, the change of the read-out against control, counted positive when it falls – came to 0%.

`c1ccc(CN(Cc2ccc3ccccc3c2)c2ccccn2)cc1` came in with an inhibition of 17%.

`N#CCN(Cc1ccc(Br)cc1)Cc1ccc2ccccc2c1` yielded an inhibition of 0%.

With `N#CCN(Cc1ccccc1)Cc1cccc(Cl)c1`, the inhibition stood at 0%.

`O=C(O)CN(Cc1ccccc1)Cc1ccc2ccccc2c1` showed an inhibition of 0%.

As to `CCCCCCCCCCCCCCCCOC(=O)CN(Cc1ccccc1)Cc1ccc2ccccc2c1`, the inhibition was 0%.

As for `CN1CCN(C(=O)CN(Cc2ccccc2)Cc2ccc3ccccc3c2)CC1`, the inhibition is 0%.

Take `N#CCN(Cc1ccc(I)cc1)Cc1ccc2ccccc2c1`: the inhibition was 0%.

As for `N#CCN(Cc1ccccc1)Cc1cnc2ccccc2c1`, the inhibition came out at 21%.

For the molecule `c1ccc(CN(Cc2ccc3ccccc3c2)c2cccnc2)cc1`, the inhibition was found to be 0%.

The molecule `O=C(CN(Cc1ccccc1)Cc1ccc2ccccc2c1)OCCN1CCOCC1` gave an inhibition of 0%.

In turn, `O=C(CN(Cc1ccccc1)Cc1ccc2ccccc2c1)N1CCN(c2ccccc2)CC1` registered an inhibition of 0%.

Molecule `N#CCN(Cc1ccc(CCc2ccccc2)cc1)Cc1ccc2ccccc2c1` came in with an inhibition of 20%.

Consider `c1ccc(CN(Cc2ccc3ccccc3c2)c2ccncn2)cc1`, for which the inhibition turned out to be 34%.

On to `CCOC(=O)CCCCN(Cc1ccccc1)Cc1ccc2ccccc2c1`, for which the inhibition came out at 0%.

With `O=C(CN(Cc1ccccc1)Cc1ccc2ccccc2c1)OCCO`, the inhibition stood at 0%.

Molecule `N#CCN(Cc1ccc2ccccc2c1)Cc1ccccc1Br` gave an inhibition of 0%.

In turn, `N#CCN(Cc1ccccc1)Cc1ccc(Cl)cc1` had an inhibition of 0%.

`O=C(CN(Cc1ccccc1)Cc1ccc2ccccc2c1)OCCc1ccccc1` had an inhibition of 0%.

With `CCCCNC(=O)CN(Cc1ccccc1)Cc1ccc2ccccc2c1`, the inhibition turned out to be 0%.

`N#CCCCN(Cc1ccccc1)Cc1ccc2ccccc2c1` registered an inhibition of 0%.

`O=C(CN(Cc1ccccc1)Cc1ccc2ccccc2c1)N1CCCCC1` had an inhibition of 0%.

With `N#CCN(Cc1ccccc1)Cc1ccc2ccccc2n1`, the inhibition was found to be 0%.

In turn, `COc1ccc(CN(CC#N)Cc2ccc3ccccc3c2)cc1` returned an inhibition of 0%.

`N#CCN(Cc1ccccc1)Cc1ccc(C(F)(F)F)cc1` yielded an inhibition of 0%.

For the molecule `COc1ccc(CN(CC#N)Cc2ccccc2)cc1`, the inhibition stood at 0%.

In turn, `C#CCN(Cc1ccccc1)Cc1ccc2ccccc2c1` yielded an inhibition of 0%.

`N#CCN(C/C=C/c1ccccc1)Cc1ccccc1` returned an inhibition of 0%.

Consider `O=C(O)CCCCN(Cc1ccccc1)Cc1ccc2ccccc2c1`, for which the inhibition was determined as 0%.

Molecule `CCOC(=O)CN(Cc1ccccc1)Cc1ccc2ccccc2c1` came in with an inhibition of 0%.
